Assay results as given in ChEMBL document CHEMBL5543129, “Peptide Inhibitor Targeting the Extraterminal Domain in BRD4 Potently Suppresses Breast Cancer Both In Vitro and In Vivo” (J Med Chem, 2024).
Active and inactive are the calls of the source.

Key:
Format in all cases: functional, cell-based
MCF7 [1] = assay: Cytotoxicity against human MCF7 cells incubated for 1 week by CellTiter 96 Aqueous One Solution based assay; conditions: time 1.0 weeks
Method in brief: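 Cells (2 × 10^3/well, DMEM + 10% FBS, 37 °C, 5% CO2) treated with a concentration gradient of peptide for 1 week. MTS reagent added for 1 h, absorbance read at 490 nm, EC50 derived.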

MCF7 [2] = assay: Inhibition of colony formation in human MCF7 cells at 10 uM incubated for 2 weeks by crystal violet staining based assay
Method in brief: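 Cells are seeded at 1 × 10^3/well and treated with peptide (10 μM) for 2 weeks, alone or with JQ1 5 μM, iJMJD6 10 μM, ICI 2.5 μM, or tamoxifen 3 μM (tamoxifen-resistant lines). Colonies are stained with crystal violet, dissolved in 10% acetic acid, and read at 590 nm. Three biological repeats.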

MCF7 [3] = assay: Inhibition of cell migration in human MCF7 cells at 10 uM incubated for 24 hrs by inverted microscopic assay
Method in brief: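 Cells are seeded at 5 × 10^5/well and scratched at 80–90% confluence. They are kept in serum-free medium with peptide (10 μM); partner agents are JQ1 5 μM, iJMJD6 10 μM, or ICI 2.5 μM. Wound area is imaged by inverted microscope at 0 and 12 or 24 h. Wound closure % = (A0−A1)/A0 × 100. Three biological repeats.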

C[C@]12CC[C@@H]3c4ccc(O)cc4C[C@@H](CCCCCCCCC[S+]([O-])CCCC(F)(F)C(F)(F)F)[C@H]3[C@@H]1CC[C@@H]2O (stereo partly drawn)
active: Activity (MCF7 [1]) | inhibition (MCF7 [2]) | inhibition (MCF7 [3])
